Measurements as given in ChEMBL document CHEMBL4007487, “Discovery of Novel Pyridone-Conjugated Monosulfactams as Potent and Broad-Spectrum Antibiotics for Multidrug-Resistant Gram-Negative Infections” (J Med Chem, 2017).
Converted amounts (≈) assume the structure as drawn.

Key:
in vivo [1] = conditions: Sprague-Dawley, rat, iv, 1 mg/kg
Escherichia coli [2] = assay: Antibacterial activity against extended spectrum beta-lactamases producing Escherichia coli clinical isolates after 18 hrs by broth microdilution method; type: functional
Escherichia coli [3] = assay: In vivo antibacterial activity against Escherichia coli isolate 210737 infected in Kunming mouse systemic infection model assessed as increase in mouse survival administered subcutaneously 0.5 to 4 hrs post infection measured after 48 hrs by Bliss method; type: functional; conditions: isolate 210737, sc
In short: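 Kunming mice, half male and half female, 18–22 g, 5 per group. Lethal systemic infection by intraperitoneal injection of 0.5 mL clinical E. coli 210737 inoculum at 5×10^4 CFU/mL. Given subcutaneously twice, at 0.5 and 4.0 h post-infection, at doses of 0.625 to 20 mg/kg.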

[4] = Clearance in Sprague-Dawley rat at 1 mg/kg, iv measured up to 180 mins by LC-MS/MS analysis; conditions: in vivo
Plasma = assay: Fraction unbound in human plasma at 10 uM after 4 hrs by LC-MS/MS based rapid equilibrium dialysis method; type: ADME, cell-free
In short: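 Human plasma spiked at 10 μM was dialysed against buffer in a rapid equilibrium dialysis device for 4 h at 37 °C under 5% CO2 (n = 4). Both sides were quantified by LC–MS/MS. Fraction unbound was taken as the buffer concentration divided by the total plasma-side concentration.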

in vivo [5] = conditions: Sprague-Dawley, rat, iv, 1 mg/kg; remark: listed apart in the source
Acinetobacter baumannii = assay: Antibacterial activity against extended spectrum beta-lactamase OXA-23 producing multidrug resistant Acinetobacter baumannii clinical isolates after 18 hrs by broth microdilution method; type: functional
[6] = Volume of distribution in steady state in Sprague-Dawley rat at 1 mg/kg, iv measured up to 180 mins by LC-MS/MS analysis; type: ADME, organism-based; conditions: in vivo, read-out: Vdss
In short: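 Male Sprague-Dawley rats (200–220 g, n = 3 per group) received 1.0 mg/kg iv in water. Blood was taken from the retrobulbar vein at 2, 5, 15, 30, 45, 60, 90 and 180 min. Plasma was quantified by LC–MS/MS, and parameters were derived by noncompartmental analysis of mean plasma concentrations.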

Escherichia coli [7] = assay: Antibacterial activity against Escherichia coli isolate 210737 after 18 hrs by broth microdilution method; type: functional; conditions: isolate 210737, 18 h
In short: (§1)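 CLSI broth microdilution in Mueller-Hinton broth with 16 mg/L 2,2'-bipyridyl added. Compounds were dissolved in DMSO, or in water for meropenem and ceftizoxime sodium, then serially diluted in growth medium.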

Klebsiella pneumoniae [8] = assay: Antibacterial activity against Klebsiella pneumoniae isolate 212232 after 18 hrs by broth microdilution method; type: functional; conditions: isolate 212232, 18 h
In short: as §1

Klebsiella pneumoniae [9] = assay: Antibacterial activity against extended spectrum beta-lactamase KPC-2 producing multidrug resistant Klebsiella pneumoniae clinical isolates after 18 hrs by broth microdilution method; type: functional; conditions: Klebsiella pneumoniae, 18 h; read-out: MIC
[10] = Drug degradation in human plasma at 10 uM after 4 hrs by LC-MS/MS analysis; type: ADME, cell-free; conditions: read-out: Drug degradation
In short: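 Human plasma containing compound (10 μM, n = 4) was incubated for 4 h at 37 °C under 5% CO2. Concentrations at T0 and at 4 h were measured by LC–MS/MS, and degradation was expressed as a percentage relative to the T0 average.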

Pseudomonas aeruginosa = assay: Antibacterial activity against extended spectrum beta-lactamase IMP-4 producing multidrug resistant Pseudomonas aeruginosa clinical isolates after 18 hrs by broth microdilution method; type: functional
Klebsiella pneumoniae [11] = assay: In vivo antibacterial activity against multidrug resistant Klebsiella pneumoniae isolate 212232 infected in Kunming mouse systemic infection model assessed as increase in mouse survival administered subcutaneously 0.5 to 4 hrs post infection measured after 48 hrs by Bliss method; type: functional; conditions: isolate 212232, sc
In short: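 Kunming mice, half male and half female, 18–22 g, 5 per group. Infected intraperitoneally with 0.5 mL of MDR clinical K. pneumoniae 212232 at 3×10^6 CFU/mL. Subcutaneous doses of 3.125, 6.25, 12.5, 25, 50 and 100 mg/kg were given at 0.5 and 4.0 h post-infection.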

Klebsiella pneumoniae [12] = assay: In vivo antibacterial activity against multidrug resistant Klebsiella pneumoniae isolate 212232 infected in Kunming mouse systemic infection model assessed as increase in mouse survival at 100 mg/kg, sc administered 0.5 to 4 hrs post infection measured after 48 hrs by Bliss method; type: functional; conditions: isolate 212232, sc
In short: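 Lethal intraperitoneal infection of Kunming mice (mixed sex, 18–22 g, 5 per group) with 0.5 mL MDR K. pneumoniae 212232 at 3×10^6 CFU/mL. The 100 mg/kg dose was given subcutaneously at 0.5 and 4.0 h post-infection. Read-out is the percentage of mice surviving at 48 h after treatment.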

SMILES	half-life (in vivo [1])	MIC (Escherichia coli [2])	ED50 (Escherichia coli [3])	clearance at 3 h [4]	Fu (Plasma)	AUC(0-t) at 3 h (in vivo [5])	MIC (Acinetobacter baumannii)	Vd [6]	MIC (Escherichia coli [7])	MIC (Klebsiella pneumoniae [8])	MIC (Klebsiella pneumoniae [9])	metabolised at 4 h, 10 µM [10]	MIC (Pseudomonas aeruginosa)	ED50 (Klebsiella pneumoniae [11])	survival at 100 mg/kg (Klebsiella pneumoniae [12])
CC(C)C(O/N=C(\C(=O)N[C@@H]1C(=O)N(OS(=O)(=O)O)C1(C)C)c1nc(N)sc1Cl)c1cc(=O)c(O)cn1O (some centres not stated)	90 min	0.06 to 1 µg/mL (≈ 0.101 to 1.68 µM)	6.94 mg/kg	26.9 mL/min/kg	23%	634 ng·h/mL	0.06 to 2 µg/mL (≈ 0.101 to 3.36 µM)	1.41 L/kg	1 µg/mL (≈ 1.68 µM)	0.06 µg/mL (≈ 0.101 µM)	0.06 to 0.5 µg/mL (≈ 0.101 to 0.84 µM)	22%	0.25 to 8 µg/mL (≈ 0.42 to 13.4 µM)		
CC1(C)[C@H](NC(=O)/C(=N\OC(CS(C)(=O)=O)c2cc(=O)c(O)cn2O)c2csc(N)n2)C(=O)N1OS(=O)(=O)O (some centres not stated)	19.8 min		5.32 mg/kg	9.3 mL/min/kg	64%	1890 ng·h/mL	0.25 to 2 µg/mL (≈ 0.409 to 3.28 µM)	0.21 L/kg	0.06 µg/mL (≈ 0.0983 µM)	0.06 µg/mL (≈ 0.0983 µM)	0.06 to 2 µg/mL (≈ 0.0983 to 3.28 µM)	34%	1 to 32 µg/mL (≈ 1.64 to 52.4 µM)		
C[C@@H](O)[C@H]1C(=O)N2C(C(=O)O)=C(S[C@@H]3CN[C@H](C(=O)N(C)C)C3)[C@H](C)[C@H]12 [MEROPENEM]		0.125 to 8 µg/mL (≈ 0.326 to 20.9 µM)	2.04 mg/kg				64 µg/mL (≈ 167 µM)		0.125 µg/mL (≈ 0.326 µM)	> 64 µg/mL	32 to 64 µg/mL (≈ 83.4 to 167 µM)		32 to 64 µg/mL (≈ 83.4 to 167 µM)	> 100 mg/kg	0%
CC1(C)[C@H](NC(=O)/C(=N\OCc2cc(=O)c(O)cn2O)c2csc(N)n2)C(=O)N1OS(=O)(=O)O		0.25 to 1 µg/mL (≈ 0.482 to 1.93 µM)	4.19 mg/kg		47%	1710 ng·h/mL	0.5 to 64 µg/mL (≈ 0.964 to 123 µM)	0.14 L/kg	0.25 µg/mL (≈ 0.482 µM)	0.25 µg/mL (≈ 0.482 µM)	0.25 to 64 µg/mL (≈ 0.482 to 123 µM)	12%	1 to 4 µg/mL (≈ 1.93 to 7.71 µM)	> 100 mg/kg	40%
